Hits are enriched below; roughly 5.1% of the tested compounds scored in any of these assays.
STAT3 activator = IL-6 driven STAT3 reporter potentiators, primary screen, U3A cells, luciferase, luminescence, MLSCN library; activation (% of control), % at 5.6 µM; IL-6 STAT3-luciferase reporter; 100% = signal with IL-6 EC80 alone; 190,000 tested, 0.91% active;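 active means activation above the screen-wide mean of compound activation plus 3 SD, cut at about 130% in these data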;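 further: 0% = background luminescence of wells with medium and substrate only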
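Assay system – human STAT1-deficient U3A cells with stable STAT3-luciferase reporter · Also added – IL-6 (33 ng/mL) · Schedule – compound 1 h, then IL-6 6 h at 37 °C · Technique – reporter luminescence signal · Evaluation – % activation versus median of IL-6-stimulated wells · Benchmarks – IL-6-only wells as 100% reference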
APP 5'UTR act = activators of APP 5'UTR luciferase reporter, primary screen, SH-SY5Y cells. SH-SY5Y APP 5'UTR luciferase reporter, luminescence; zero percent = DMSO vehicle wells. activation, % at 2 µM. 190,000 tested, 1% active;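 active means activation above a set limit, based on mean plus 3 SD of controls, cut at about 140% in these data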
STAT1 blocker = STAT1 signaling inhibitors, primary screen, cell-based, HTS, luciferase reporter. AID 920, 2007. 200,000 tested, 0.35% active. inhibition, % at 5.5 µM. NIH 3T3 STAT1-luciferase reporter, IFN-gamma, luminescence;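 active means inhibition above a set limit, the mean inhibition across all tested compounds plus 3 SD, cut at about 34% in these data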;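 further: 0% = IFN-gamma with DMSO and 100% = IFN-gamma with 300 µM nifuroxazide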
STAT3 blocker = IL-6 driven STAT3 reporter inhibitors, primary screen, U3A cells, luciferase, luminescence, MLSCN library. IL-6 STAT3-luciferase reporter; host cell line lacks STAT1. inhibition, % at 5.5 µM. 190,000 tested, 0.89% active;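 active means inhibition above the mean inhibition across all screened compounds plus 3 SD, cut at about 44% in these data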;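 further: 0% = DMSO only wells and 100% = 100 µM nifuroxazide control wells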
NF-kB neuron act = activators of NF-kB expression in neurons, primary screen, cell-based, HTS. human neuronal cells, NF-kB reporter expression; active compounds read high. fold change at 12.5 µM. 190,000 tested, 1.6% active. AID 1239, 2008; in the data active means fold change above about 3.3
STAT1 act = STAT1 signaling activators, primary screen, cell-based, HTS, luciferase reporter; NIH 3T3 STAT1-luciferase reporter, IFN-gamma, luminescence; 100% = IFN-gamma alone, no compound; activation (% of control), % at 5.5 µM; 200,000 tested, 2.6% active; AID 932, 2007;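 active means activation above the screen-wide mean activation plus 3 SD, cut at about 130% in these data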;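 further: raw ratio to IFN-gamma control signal so 100% means no change and 0% no light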
An asterisk follows results filed as active; / = not tested or not shown.

SMILES	STAT3 activator	APP 5'UTR act	STAT1 blocker	STAT3 blocker	NF-kB neuron act	STAT1 act
C(=C\c1ccccc1)/CSc1ccccn1	94	54	-39	14	2.2	136*
O=C(NC(=S)Nc1ccc2c(c1)OCCO2)c1cccc2ccccc12	109	12	-7	-6	1.6	106
Cc1cc(N2CCC(C)CC2)n2nc(C)c(-c3ccccc3)c2n1	107	-4	2	-6	1.1	98
Cc1ccc2nc(SCC(=O)Nc3ccc(F)c([N+](=O)[O-])c3)[nH]c2c1	98	2	7	0	1.1	94
CCOC(=O)N1CCN(C(=O)/C(=C/c2ccc(Br)cc2)NC(=O)c2ccc(OC)cc2)CC1	93	20	-2	10	1.3	101
CN1CCN(c2ccc(Cl)cc2NC(=O)/C=C/c2ccc(F)cc2)CC1	108	-3	6	-2	1.2	93
O=C(OCCN1C(=O)c2cccc3c(N4CCOCC4)ccc(c23)C1=O)c1ccc(Cl)cc1Cl	106	-94	-9	-8	1.8	108
COc1ccc(C2C(C(C)=O)=C(O)C(=O)N2c2ccc(Br)cn2)cc1 (stereo not given)	134*	43	-9	-36	1.3	108
CCOC(=O)Cn1cnc(-c2ccc([N+](=O)[O-])cc2)c1	107	14	-41	-9	1.6	136*
Cc1ccc(-c2ccc(C(=O)O)c(C)n2)cc1	100	15	-3	-1	1.2	103
CCCC(=O)Nc1cnc(NC(=O)c2cccc(F)c2)cc1C	85	173*	-17	25	2.7	116
COc1ccc(CN2CCN(C(=O)C3CCC(CNS(=O)(=O)c4ccccc4)CC3)CC2)c(OC)c1OC (stereo not given)	79	-6	20	29	0.79	83
O=C(Nc1nncs1)C1COc2ccccc2O1 (stereo not given)	111	13	-9	-9	1.5	108
O=C(NC(=S)Nc1ccc2c(c1)OCCO2)c1ccccc1F	98	159*	-58	8	7.4*	149*
COc1ccccc1NC(=O)c1cc(Br)ccc1Cl	84	4	-7	21	1	105
Cc1ccc(C(=O)Nc2cc([N+](=O)[O-])ccc2F)s1	83	1	-5	23	1.4	104
Cc1cccc(C)c1N(Cc1ccccc1F)S(C)(=O)=O	103	-2	13	3	/	89
Cc1ccc(SCn2nnc3ccccc3c2=O)c(C)c1	103	76	-43	-3	2.9	141*
CSc1cccc(NC(=O)/C=C/c2ccccc2)c1	97	109	-36	5	2.7	133*
Cc1ccccc1-n1c(SC/C(O)=C(\C#N)c2nc3ccccc3[nH]2)nnc1-c1ccncc1	133*	-9	9	-35	0.56	90
CSc1ccc(/C=C/C(=O)Nc2ccccc2)cc1	37	210*	53*	79*	6.3*	50
COc1ccc(N(C(=O)Cc2cccs2)C(C(=O)NC2CCCCC2)c2cccn2C)cc1OC (stereo not given)	99	-19	1	4	0.79	96
O=C(CSc1nc2ccccc2[nH]1)c1ccco1	100	46	-15	9	1.9	114
Cc1cc(/C=N/n2cnnc2)c(C)n1-c1ccc(OCc2ccc(Cl)cc2Cl)cc1	51	-51	40*	61*	0.46	64
Clc1ncccc1-c1nc2ccccc2s1	100	30	-26	2	1.8	124
SMILES	STAT3 activator	APP 5'UTR act	STAT1 blocker	STAT3 blocker	NF-kB neuron act	STAT1 act
CN(c1ccc(OCC(=O)OCC(=O)NCc2ccco2)cc1)S(=O)(=O)c1ccc2ccccc2c1	106	18	-5	-4	1.1	104
Cc1occc1C(=O)NNC(=O)c1ccccc1C(=O)O	110	181*	-51	-7	1.4	146*
Nc1[nH]nc2nc(NCc3ccccc3)c3c(c12)CCN(Cc1ccccc1)C3	112	2	-11	-7	4.3*	111
COC(=O)/C(=C\C(=O)c1ccccc1)Nc1cccc(C(F)(F)F)c1	110	46	-10	-4	1.2	109
CCN1CCCC1CNC(=O)c1cc2c(-c3cccc(OC)c3)nn(C)c2s1 (stereo not given)	96	6	18	8	0.83	82
N/C(=N\OC(=O)c1ccco1)c1ccccn1	97	77	-20	7	2.2	116
Cc1nccc2oc(=O)c(NC(=O)c3ccc(Cl)cc3)cc12	82	-21	-5	24	2.1	104
COc1ccc(N/C=C/C(=O)c2ccc(Cl)cc2)cc1	104	152*	-45	-4	1	140*
Brc1ccc2nc(N3CCN(c4ccccc4)CC3)sc2c1	97	132	-36	9	2	129*
O=C(O)CCC(=O)NNC(=O)c1cccs1	96	22	-8	12	1.1	105
FC(F)(F)c1cnc(-c2cnc(-c3ccncc3)nc2)c(Cl)c1	85	58	-45	21	0.7	140*
Cc1cccc2nc(CSc3nc4ccccc4[nH]3)cn12	91	6	-11	13	1.3	111
C/C(=N\Nc1ccccn1)c1cccs1	98	76	-44	6	1.1	137*
O=C(N/N=C/c1cn(-c2ccccc2)nc1-c1cccs1)c1ccncc1	86	26	-1	17	1	101
CC(=O)Nc1cc(C(=O)OCC(=O)c2ccc(Cl)cc2Cl)ccc1C	93	-5	7	14	0.91	94
Oc1ccccc1Nc1ncnc2c1oc1ccccc12	158*	-3	-11	-66	1.3	110
C=CCN=c1scc(C)n1/N=C/c1ccc(O)c(O)c1	87	8	-12	20	2	111
COc1ccc2nc(/N=C(\N)NC(=O)C(C)(C)C)nc(C)c2c1	107	16	-32	-3	0.7	129*
COC(=O)CCCSc1nccn1-c1ccccc1	105	15	9	-5	6*	92
CCOC(=O)c1c(C)[nH]c(C2=NNC(=NC3CC3)SC2)c1C	40	158*	61*	76*	0.89	43
COCCCn1c(=S)[nH]c2c(sc3ccccc32)c1=O	91	-6	-6	17	1.7	103
O=c1c2c(-c3ccccc3)csc2nc2c3ccccc3c(NCCN3CCOCC3)nn12	108	13	0	-4	2.3	102
O=C(CCc1ccccc1)Nc1ccc2ccccc2n1	104	140*	-56	0	5.3*	149*

Screening results from PubChem.
